Measured values reported in ChEMBL document CHEMBL3091351, “The 3,7-diazabicyclo[3.3.1]nonane scaffold for subtype selective nicotinic acetylcholine receptor (nAChR) ligands. Part 1: the influence of different hydrogen bond acceptor systems on alkyl and (hetero)aryl substituents” (Bioorg Med Chem, 2013).
Activity calls are given as the source filed them. The calls are words filed in the database; no cut-off is given here.

Tests used:
[1] = target: T1, Neuronal acetylcholine receptor; alpha4/beta2 (Homo sapiens, UniProt P17787+P43681); assay: Displacement of [3H]nicotine from alpha4beta2 nAChR expressed in human SH-EP1 clonal cell membranes after 2 to 3 hrs by liquid scintillation counting analysis
T1 sequence (P17787 whole entry): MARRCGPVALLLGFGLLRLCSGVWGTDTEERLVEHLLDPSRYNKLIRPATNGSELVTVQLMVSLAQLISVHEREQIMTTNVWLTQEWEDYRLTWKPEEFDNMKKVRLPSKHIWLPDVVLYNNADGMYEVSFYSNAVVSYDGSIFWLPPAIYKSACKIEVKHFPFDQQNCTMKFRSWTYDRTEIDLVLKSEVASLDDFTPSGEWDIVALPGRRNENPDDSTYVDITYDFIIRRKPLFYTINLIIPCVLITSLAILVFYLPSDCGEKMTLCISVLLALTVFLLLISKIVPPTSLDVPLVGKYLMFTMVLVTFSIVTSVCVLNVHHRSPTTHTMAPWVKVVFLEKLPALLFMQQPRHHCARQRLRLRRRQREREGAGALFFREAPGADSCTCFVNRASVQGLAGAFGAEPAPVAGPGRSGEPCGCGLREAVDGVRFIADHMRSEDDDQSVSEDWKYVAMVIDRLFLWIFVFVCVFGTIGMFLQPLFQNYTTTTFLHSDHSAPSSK
T1 sequence (P43681 whole entry): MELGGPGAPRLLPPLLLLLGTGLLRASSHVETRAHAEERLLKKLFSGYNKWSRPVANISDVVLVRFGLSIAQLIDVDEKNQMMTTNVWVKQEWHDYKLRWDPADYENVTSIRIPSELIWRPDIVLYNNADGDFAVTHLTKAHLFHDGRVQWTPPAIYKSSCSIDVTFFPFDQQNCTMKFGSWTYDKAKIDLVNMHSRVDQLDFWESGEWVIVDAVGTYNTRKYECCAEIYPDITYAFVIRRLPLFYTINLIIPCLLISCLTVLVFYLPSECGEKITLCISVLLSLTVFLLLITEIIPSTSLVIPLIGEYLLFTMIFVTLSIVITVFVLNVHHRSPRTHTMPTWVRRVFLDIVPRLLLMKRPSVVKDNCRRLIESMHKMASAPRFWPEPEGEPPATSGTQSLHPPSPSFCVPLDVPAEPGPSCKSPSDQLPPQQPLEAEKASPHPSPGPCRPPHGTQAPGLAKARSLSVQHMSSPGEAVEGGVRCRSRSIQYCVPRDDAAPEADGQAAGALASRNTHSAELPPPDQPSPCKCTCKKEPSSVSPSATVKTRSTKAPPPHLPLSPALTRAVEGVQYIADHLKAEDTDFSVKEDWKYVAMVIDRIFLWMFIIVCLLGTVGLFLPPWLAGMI

[2] = target: T2, Neuronal acetylcholine receptor; alpha4/beta2 (Rattus norvegicus, UniProt P09483+P12390); assay: Displacement of [3H]nicotine from alpha4beta2 nAChR in Sprague-Dawley rat brain membrane fraction after 2 to 3 hrs by liquid scintillation counting analysis; assay type: cell membranes
T2 sequence (P09483 whole entry): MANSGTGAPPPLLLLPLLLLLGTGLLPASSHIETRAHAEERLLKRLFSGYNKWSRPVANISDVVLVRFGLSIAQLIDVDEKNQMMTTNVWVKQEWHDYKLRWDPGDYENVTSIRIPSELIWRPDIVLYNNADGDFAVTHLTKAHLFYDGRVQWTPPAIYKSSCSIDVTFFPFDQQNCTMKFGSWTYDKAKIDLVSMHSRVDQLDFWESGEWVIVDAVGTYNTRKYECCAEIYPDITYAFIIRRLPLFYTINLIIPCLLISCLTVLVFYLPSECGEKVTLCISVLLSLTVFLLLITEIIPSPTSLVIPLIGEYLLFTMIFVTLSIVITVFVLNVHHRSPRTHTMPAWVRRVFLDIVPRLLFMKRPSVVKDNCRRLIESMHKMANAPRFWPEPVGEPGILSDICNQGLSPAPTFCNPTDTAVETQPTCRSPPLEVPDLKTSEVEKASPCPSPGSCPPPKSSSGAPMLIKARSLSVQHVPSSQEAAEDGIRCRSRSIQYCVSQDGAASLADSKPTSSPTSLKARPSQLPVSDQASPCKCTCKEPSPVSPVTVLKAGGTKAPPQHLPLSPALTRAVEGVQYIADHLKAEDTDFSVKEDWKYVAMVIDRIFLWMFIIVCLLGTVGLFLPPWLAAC
T2 sequence (P12390 whole entry): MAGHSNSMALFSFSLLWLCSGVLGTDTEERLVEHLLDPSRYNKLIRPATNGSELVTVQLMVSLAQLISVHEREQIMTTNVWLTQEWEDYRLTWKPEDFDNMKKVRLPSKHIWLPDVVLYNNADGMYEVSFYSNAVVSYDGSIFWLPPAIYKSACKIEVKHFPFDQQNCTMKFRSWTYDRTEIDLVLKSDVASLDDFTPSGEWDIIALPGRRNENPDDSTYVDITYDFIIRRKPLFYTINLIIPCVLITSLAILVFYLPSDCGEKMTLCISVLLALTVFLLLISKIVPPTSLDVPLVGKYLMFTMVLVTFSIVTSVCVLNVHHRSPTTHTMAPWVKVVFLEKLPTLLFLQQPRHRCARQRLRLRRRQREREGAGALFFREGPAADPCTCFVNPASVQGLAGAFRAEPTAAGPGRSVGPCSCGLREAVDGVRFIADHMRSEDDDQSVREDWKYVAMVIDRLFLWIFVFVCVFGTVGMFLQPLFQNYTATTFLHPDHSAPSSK

[3] = Displacement of [3H]epibatidine from alpha3beta4 nAChR in calf adrenal membranes fraction after 90 mins by liquid scintillation counting analysis; assay type: cell membranes, Bos taurus
In short: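 Calf adrenal membranes (60–70 µg) in HSS buffer with 0.5 nM (±)-[3H]epibatidine, 6–9 test concentrations, 90 min at 22 °C. Non-specific binding with 300 µM (−)-nicotine. PEI-presoaked glass fibre filtration, liquid scintillation read-out; duplicate to quadruplicate, 2–10 independent experiments.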

[4] = target: T3, Neuronal acetylcholine receptor subunit alpha-7 (Rattus norvegicus, UniProt Q05941); assay: Displacement of [3H]methyllycaconitine from alpha7 nAChR in Sprague-Dawley rat forebrain P2 fraction after 90 mins by liquid scintillation counting analysis
T3 sequence (Q05941 whole entry): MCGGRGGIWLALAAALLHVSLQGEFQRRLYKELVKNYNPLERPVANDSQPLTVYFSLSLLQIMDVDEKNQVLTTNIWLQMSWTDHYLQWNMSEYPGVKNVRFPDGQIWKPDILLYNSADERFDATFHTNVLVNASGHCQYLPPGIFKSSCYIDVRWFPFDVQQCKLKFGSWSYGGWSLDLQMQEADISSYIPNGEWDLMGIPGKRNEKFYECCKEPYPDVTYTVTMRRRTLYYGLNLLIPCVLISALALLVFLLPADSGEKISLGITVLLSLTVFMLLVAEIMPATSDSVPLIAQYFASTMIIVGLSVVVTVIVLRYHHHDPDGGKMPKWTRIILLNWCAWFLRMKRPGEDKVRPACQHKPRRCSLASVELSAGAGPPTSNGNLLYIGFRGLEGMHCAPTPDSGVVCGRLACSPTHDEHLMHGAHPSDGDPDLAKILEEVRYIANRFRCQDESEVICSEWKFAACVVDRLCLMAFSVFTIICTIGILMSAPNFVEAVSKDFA

[5] = target: T3, Neuronal acetylcholine receptor subunit alpha-7; assay: Displacement of [3H]methyllycaconitine from alpha7 nAChR in Sprague-Dawley rat brain membrane fraction after 2 hrs by liquid scintillation counting analysis; assay type: cell membranes
In short: (§1)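 Competition binding on rat forebrain P2 membranes (60–70 µg protein) with [3H]MLA across 6–9 test concentrations. Incubation 120 min at 22 °C; 1 µM MLA defined non-specific binding. Samples filtered on PEI-presoaked glass fibre, scintillation-counted; duplicate to quadruplicate, 2–10 independent experiments.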

[6] = target: T2, Neuronal acetylcholine receptor; alpha4/beta2; assay: Displacement of [3H]epibatidine from alpha4beta2 nAChR in Sprague-Dawley rat forebrain P2 fraction after 90 mins by liquid scintillation counting analysis
In short: (§2)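 Rat forebrain P2 membranes (60 µg protein) in HSS buffer with 0.5 nM (±)-[3H]epibatidine and 6–9 test concentrations. Incubated 90 min at 22 °C; non-specific binding defined with 300 µM (−)-nicotine. Filtered through PEI-presoaked glass fibre filters and counted by liquid scintillation. Run in duplicate to quadruplicate, with 2–10 independent experiments.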

[7] = Binding affinity to (alpha1)2beta1gammadelta nAChR in Torpedo californica electroplax by radioligand displacement assay; set-up: species or system Tetronarce californica
In short: (§3)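 Torpedo californica electroplax membranes (60–70 µg) incubated with (±)-[3H]epibatidine and 6–9 test concentrations in HSS buffer, 90 min at 22 °C. 300 µM (−)-nicotine defined non-specific binding. PEI-presoaked glass fibre filtration, scintillation counting; duplicate to quadruplicate, 2–10 independent experiments.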

[8] = Binding affinity to pig adrenal alpha3beta4 nAChR by radioligand displacement assay; set-up: species or system Sus scrofa
[9] = target: T3, Neuronal acetylcholine receptor subunit alpha-7; assay: Displacement of [3H]methyllycaconitine from rat forebrain alpha7 nAChR; in short: as §1
[10] = target: T1, Neuronal acetylcholine receptor; alpha4/beta2; assay: Agonist activity at human alpha4beta2 nAChR expressed in Xenopus laevis oocytes at 1 uM incubated for 8 secs followed by compound washout for 241 secs by Two-electrode voltage clamp assay; assay type: cell-based
In short: (§4)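 Stage V oocytes, defolliculated with collagenase, injected with 5–20 ng subunit cRNA and recorded 1–7 days later. Two-electrode clamp at −60 mV in Ringer's with 1 µM atropine, pH 7.2. Perfusion 2 ml/min for α7, 4 ml/min for the others. Test applications were bracketed by ACh controls (30 µM α1β1εδ, 60 µM α7, 100 µM α3β4, 30 µM α4β2).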

[11] = target: Neuronal acetylcholine receptor subunit alpha-7 (Homo sapiens) (UniProt P36544); assay: Agonist activity at human alpha7 nAChR expressed in Xenopus laevis oocytes at 1 uM incubated for 12 secs followed by compound washout for 181 secs by Two-electrode voltage clamp assay; assay type: cell-based; in short: as §4
Neuronal acetylcholine receptor subunit alpha-7 (Homo sapiens), sequence (P36544 whole entry, the tested form may be a part): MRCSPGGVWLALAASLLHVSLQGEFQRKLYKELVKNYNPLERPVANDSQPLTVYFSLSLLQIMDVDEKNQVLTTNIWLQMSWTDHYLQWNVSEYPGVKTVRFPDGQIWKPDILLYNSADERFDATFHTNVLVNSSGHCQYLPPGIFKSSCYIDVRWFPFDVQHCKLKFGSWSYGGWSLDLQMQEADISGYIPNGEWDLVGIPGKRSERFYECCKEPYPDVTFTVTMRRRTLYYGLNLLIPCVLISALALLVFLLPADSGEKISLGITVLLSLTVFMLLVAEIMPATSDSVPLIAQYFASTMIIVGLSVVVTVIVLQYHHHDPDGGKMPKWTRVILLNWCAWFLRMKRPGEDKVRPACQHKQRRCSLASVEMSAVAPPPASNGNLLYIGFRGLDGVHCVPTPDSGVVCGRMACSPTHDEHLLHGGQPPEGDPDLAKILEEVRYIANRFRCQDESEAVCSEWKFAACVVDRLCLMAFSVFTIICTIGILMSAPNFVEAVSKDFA

[12] = Displacement of [3H]epibatidine from (alpha1)2beta1gammadelta nAChR in Torpedo californica electroplax after 90 mins by liquid scintillation counting analysis; set-up: species or system Tetronarce californica; in short: as §3
[13] = target: Neuronal acetylcholine receptor subunit alpha-7 (Homo sapiens) (UniProt P36544); assay: Agonist activity at human alpha7 nAChR expressed in Xenopus laevis oocytes at 10 uM incubated for 12 secs followed by compound washout for 181 secs by Two-electrode voltage clamp assay; assay type: cell-based; in short: as §4
[14] = target: T4, Neuronal acetylcholine receptor; alpha3/beta4 (Homo sapiens) (UniProt P30926+P32297); assay: Agonist activity at human alpha3beta4 nAChR expressed in Xenopus laevis oocytes at 1 uM incubated for 8 secs followed by compound washout for 241 secs by Two-electrode voltage clamp assay; assay type: cell-based; in short: as §4
[15] = target: T5, Nicotinic acetylcholine receptor alpha1/beta1/epsilon/delta (Mus musculus) (UniProt P04756+P09690+P02716+P20782); assay: Agonist activity at mouse alpha1beta1epsilondelta nAChR expressed in Xenopus laevis oocytes at 1 uM incubated for 8 secs followed by compound washout for 241 secs by Two-electrode voltage clamp assay; assay type: cell-based; in short: as §4
[16] = target: T4, Neuronal acetylcholine receptor; alpha3/beta4 (Homo sapiens); assay: Agonist activity at human alpha3beta4 nAChR expressed in Xenopus laevis oocytes at 10 uM incubated for 8 secs followed by compound washout for 241 secs by Two-electrode voltage clamp assay; assay type: cell-based; in short: as §4
[17] = target: T5, Nicotinic acetylcholine receptor alpha1/beta1/epsilon/delta (Mus musculus); assay: Agonist activity at mouse alpha1beta1epsilondelta nAChR expressed in Xenopus laevis oocytes at 10 uM incubated for 8 secs followed by compound washout for 241 secs by Two-electrode voltage clamp assay; assay type: cell-based; in short: as §4
[18] = target: T1, Neuronal acetylcholine receptor; alpha4/beta2; assay: Agonist activity at human alpha4beta2 nAChR expressed in Xenopus laevis oocytes at 10 uM incubated for 8 secs followed by compound washout for 241 secs by Two-electrode voltage clamp assay; assay type: cell-based; in short: as §4
[19] = Binding affinity to (alpha1)2beta1gammadelta nAChR (unknown origin); set-up: species or system Homo sapiens
[20] = target: T5, Nicotinic acetylcholine receptor alpha1/beta1/epsilon/delta (Mus musculus); assay: Antagonist activity at mouse alpha1beta1epsilondelta nAChR expressed in Xenopus laevis oocytes assessed as inhibition of acetylcholine-induced effect at 10 uM incubated for 8 secs followed by compound washout for 241 secs by Two-electrode voltage clamp assay; assay type: cell-based
In short: (§5)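 Oocytes clamped at −60 mV, perfused with Ringer's plus 1 µM atropine, pH 7.2. After two control ACh applications, the compound was co-applied with control ACh (60 µM for α7, 30 µM for α1β1εδ), followed by one further ACh control to gauge rundown. α7 used 2 ml/min perfusion; muscle subtype used 4 ml/min.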

[21] = target: Neuronal acetylcholine receptor subunit alpha-7 (Homo sapiens) (UniProt P36544); assay: Antagonist activity at human alpha7 nAChR expressed in Xenopus laevis oocytes assessed as inhibition of acetylcholine-induced effect at 10 uM incubated for 12 secs followed by compound washout for 181 secs by Two-electrode voltage clamp assay; assay type: cell-based; in short: as §5
[22] = target: T2, Neuronal acetylcholine receptor; alpha4/beta2; assay: Displacement of [3H]-epibatidine from rat forebrain alpha4beta2 nAChR; in short: as §2
[23] = target: T4, Neuronal acetylcholine receptor; alpha3/beta4 (Homo sapiens); assay: Partial agonist activity at human alpha3beta4 nAChR expressed in Xenopus laevis oocytes at 10 uM incubated for 8 secs followed by compound washout for 241 secs by Two-electrode voltage clamp assay; assay type: cell-based
In short: (§6)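 Oocytes injected with 50 nl of 5–20 ng subunit cRNA and recorded 1–7 days later. Two-electrode voltage clamp at −60 mV, with perfusion at 4 ml/min in Ringer's solution (pH 7.2, 1 µM atropine). Two initial ACh control applications, then a compound application, then a follow-up ACh control. Applications lasted 8 s with a 241 s washout. Control ACh was 100 µM for α3β4 and 30 µM for α4β2.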

[24] = target: Neuronal acetylcholine receptor subunit alpha-7 (Homo sapiens) (UniProt P36544); assay: Partial agonist activity at human alpha7 nAChR expressed in Xenopus laevis oocytes at 10 uM incubated for 12 secs followed by compound washout for 181 secs by Two-electrode voltage clamp assay; assay type: cell-based
In short: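 α7-expressing oocytes injected with 50 nl of 5–20 ng cRNA and recorded 1–7 days later. Clamped at −60 mV and perfused at 2 ml/min with Ringer's solution (pH 7.2, 1 µM atropine). Two 60 µM ACh control applications, then a compound application, then a follow-up ACh control. Applications lasted 12 s with a 181 s washout.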

[25] = target: T1, Neuronal acetylcholine receptor; alpha4/beta2; assay: Antagonist activity at human alpha4beta2 nAChR expressed in Xenopus laevis oocytes assessed as inhibition of acetylcholine-induced effect at 10 uM incubated for 8 secs followed by compound washout for 241 secs by Two-electrode voltage clamp assay; assay type: cell-based
In short: (§7)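 Oocytes injected with 50 nl of 5–20 ng subunit cRNA and recorded 1–7 days later. Two-electrode voltage clamp at −60 mV, with perfusion at 4 ml/min in Ringer's solution (pH 7.2, 1 µM atropine). Each recording ran two ACh controls, then compound co-applied with ACh, then a follow-up ACh control. Applications lasted 8 s with a 241 s washout. Control ACh was 100 µM for α3β4 and 30 µM for α4β2.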

[26] = target: T1, Neuronal acetylcholine receptor; alpha4/beta2; assay: Partial agonist activity at human alpha4beta2 nAChR expressed in Xenopus laevis oocytes at 10 uM incubated for 8 secs followed by compound washout for 241 secs by Two-electrode voltage clamp assay; assay type: cell-based; in short: as §6
[27] = target: T4, Neuronal acetylcholine receptor; alpha3/beta4 (Homo sapiens); assay: Antagonist activity at human alpha3beta4 nAChR expressed in Xenopus laevis oocytes assessed as inhibition of acetylcholine-induced effect at 10 uM incubated for 8 secs followed by compound washout for 241 secs by Two-electrode voltage clamp assay; assay type: cell-based; in short: as §7

| Structure (SMILES) | Ki [1] [nM] | Ki [2] [nM] | Ki [3] [nM] | Ki [4] [nM] | Ki [5] [nM] | Ki [6] [nM] | Ki [12] [nM] | Activity [13] | Activity [16] | other results |
| --- | --- | --- | --- | --- | --- | --- | --- | --- | --- | --- |
| CC(C)C(=O)N1C[C@@H]2CNC[C@@H](C2)C1 | 44.4 | 102 | 828 | > 5000 | 645 | 50.3 |  |  |  |  |
| O=c1cccc2n1C[C@@H]1CNC[C@H]2C1 [CYTISINICLINE] |  |  |  |  |  |  |  |  |  | Ki [7]: 1300 nM; Ki [8]: 19 nM; Ki [9]: 250 nM |
| C1NCC2CNCC1C2 |  |  | > 1000 | > 1000 |  | 600 | > 1000 | Active | Active | Activity [10]: Active; Activity [11]: Active; Activity [14]: Active; Activity [15]: Active |
| CCCC(=O)N1C[C@@H]2CNC[C@@H](C2)C1 | 2.9 | 8.1 | 266 | > 1000 | 230 | 3.6 | > 5000 | Active | Active | Activity [17]: inactive; Activity [18]: Active |
| O=C1CCCC2[C@H]3CNC[C@H](C3)CN12 (stereo partly drawn) |  |  |  |  |  |  |  |  |  | Ki [19]: 19000 nM |
| O=C(CC1CCCC1)N1C[C@@H]2CNC[C@@H](C2)C1 |  |  |  |  |  | 43.5 |  |  | inactive | Activity [20]: Active; Activity [21]: Active |
| O=C(C1CCCC1)N1C[C@@H]2CNC[C@@H](C2)C1 | 20.2 | 26.6 |  |  | 211 | 10.8 |  | Active | inactive | Activity [17]: inactive |
| O=c1c(-c2cccnc2)ccc2n1C[C@@H]1CNC[C@H]2C1 |  |  |  |  |  |  |  |  |  | Ki [7]: > 5000 nM; Ki [22]: 0.91 nM; Ki [9]: 1100 nM |
| CC(=O)N1C[C@@H]2CNC[C@@H](C2)C1 | 20.2 | 18.7 | 664 | 636 | 3280 | 5.6 |  | Active | Active | Activity [17]: inactive |
| CCC(=O)N1C[C@@H]2CNC[C@@H](C2)C1 | 10.4 | 12.2 | 329 | > 2000 | 795 | 4.5 | > 1000 | Active | Active |  |
| CN1C[C@@H]2C[C@H](C1)C1CCCC(=O)N1C2 (stereo partly drawn) |  |  |  |  |  |  |  |  |  | Ki [19]: > 50000 nM |
| O=C(c1ccco1)N1C[C@@H]2CNC[C@@H](C2)C1 | 9.9 | 31 | 2240 |  | 15000 | 21.4 | > 10000 |  |  |  |
| O=C(c1ccc(-c2ccccc2)cc1)N1C[C@@H]2CNC[C@@H](C2)C1 |  |  | 1090 |  |  | 39.9 |  |  |  | Activity [23]: Active; Activity [21]: Active; Activity [24]: Active; Activity [25]: Active; Activity [26]: Active; Activity [27]: Active |
